Reference: ChEMBL document CHEMBL1781883, “Design of novel neurokinin 1 receptor antagonists based on conformationally constrained aromatic amino acids and discovery of a potent chimeric opioid agonist-neurokinin 1 receptor antagonist” (J Med Chem, 2011)
Active and inactive are the calls of the source. The rule behind the calls is not given here.

Legend:
[1] = molecular target: T1, Substance-P receptor (Homo sapiens, UniProt P25103); experiment: Agonist activity at human NK1 receptor expressed in CHO-K1 cells at 10^-4 M after 30 mins by aequorin luminescence assay; format: functional, cell-based
T1 sequence (P25103 whole entry): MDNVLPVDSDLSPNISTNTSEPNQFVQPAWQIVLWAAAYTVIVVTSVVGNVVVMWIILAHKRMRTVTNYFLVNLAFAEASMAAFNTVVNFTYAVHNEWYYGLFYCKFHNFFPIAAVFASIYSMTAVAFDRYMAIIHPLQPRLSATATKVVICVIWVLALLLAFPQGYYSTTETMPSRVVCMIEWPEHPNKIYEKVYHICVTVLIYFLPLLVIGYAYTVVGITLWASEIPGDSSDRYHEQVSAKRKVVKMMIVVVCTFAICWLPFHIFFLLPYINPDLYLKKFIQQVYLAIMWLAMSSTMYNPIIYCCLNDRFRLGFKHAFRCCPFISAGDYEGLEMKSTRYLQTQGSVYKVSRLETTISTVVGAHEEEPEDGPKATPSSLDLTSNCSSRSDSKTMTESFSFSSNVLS
Method in brief: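 CHO-K1 cells stably expressing human NK1R and transfected with apoaequorin; loaded 4 h with 5 μM coelenterazine h in BSA-medium, diluted 10-fold, further 30 min. Compound added to wells; cells (2.5 × 10^4) injected, light read every second for 30 s, then 10 nM ATP injected as positive control and read 10 s more. Duplicates; expressed as % of luminescence at 10^-4 M SP.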

[2] = molecular target: T1, Substance-P receptor; experiment: Antagonist activity at human NK1 receptor expressed in CHO-K1 cells assessed as inhibition of substance P-induced calcium-dependent aequorine luminescence; format: functional, cell-based; conditions: read-out: pA2 (converted)
Method in brief: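 Aequorin-expressing CHO-K1/hNK1 cells charged 4 h with 5 μM coelenterazine h, then diluted and held 30 min. SP series 10^-11 to 10^-4 M combined with test compound at 10^-8 to 10^-4 M; cell injection started 30 s luminescence read, then 10 nM ATP control.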

[3] = molecular target: T1, Substance-P receptor; experiment: Displacement of [3H]SP from human recombinant NK1 receptor expressed in CHO cells after 20 mins by liquid scintillation counting; format: cell-based
Method in brief: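 Crude membranes from hNK1/CHO cells; 20 µg incubated with 0.4 nM [3H]SP and six test concentrations in duplicate, 50 mM Tris pH 7.4 with 5 mM MgCl2, bacitracin, bestatin, captopril, PMSF; 25 °C, 20 min. Nonspecific binding with 10 µM SP. Filtration on PEI-soaked GF/B, scintillation counting; IC50 by nonlinear regression, Ki by Cheng–Prusoff; three independent experiments, mean ± SEM.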

[4] = molecular target: T1, Substance-P receptor; experiment: Antagonist activity at NK1 receptor; format: functional

Activity [1]	Kb [2]	Ki [3]	IC50 [4]	SMILES
inactive	–	–	–	CC(=O)N1Cc2[nH]c3ccccc3c2C[C@H]1C(=O)N(C)Cc1cc(C(F)(F)F)cc(C(F)(F)F)c1
inactive	–	–	–	CC(=O)N[C@@H]1Cc2c([nH]c3ccccc23)CN(CC(=O)N(C)Cc2cc(C(F)(F)F)cc(C(F)(F)F)c2)C1=O
inactive	–	–	–	CC(=O)N[C@H]1Cc2c([nH]c3ccccc23)CN(Cc2cc(C(F)(F)F)cc(C(F)(F)F)c2)C1=O
inactive	–	–	–	CC(=O)N[C@H]1Cc2ccccc2[C@@H](c2ccccc2)N(CC(=O)NCc2cc(C(F)(F)F)cc(C(F)(F)F)c2)C1=O
inactive	–	–	–	CC(=O)N1Cc2ccccc2C[C@H]1C(=O)NCc1cc(C(F)(F)F)cc(C(F)(F)F)c1
inactive	–	–	–	CC(=O)N[C@H]1Cc2ccccc2[C@@H](c2ccccc2)N(CC(=O)N(C)Cc2cc(C(F)(F)F)cc(C(F)(F)F)c2)C1=O
–	–	–	25 nM	O=C1O[C@@H](Cc2c[nH]c3ccccc23)C(=O)N1Cc1cc(C(F)(F)F)cc(C(F)(F)F)c1
inactive	–	–	–	CC(=O)N1Cc2[nH]c3ccccc3c2C[C@@H]1C(=O)N(C)Cc1cc(C(F)(F)F)cc(C(F)(F)F)c1
inactive	31.6 nM	32 nM	–	CC(=O)N1Cc2ccccc2C[C@H]1C(=O)N(C)Cc1cc(C(F)(F)F)cc(C(F)(F)F)c1
inactive	–	–	–	CC(=O)N[C@H]1Cc2c([nH]c3ccccc23)CN(CC(=O)N(C)Cc2cc(C(F)(F)F)cc(C(F)(F)F)c2)C1=O
inactive	–	–	–	CC(=O)N[C@@H]1Cc2ccccc2[C@@H](c2ccccc2)N(CC(=O)N(C)Cc2cc(C(F)(F)F)cc(C(F)(F)F)c2)C1=O
inactive	631 nM	387 nM	–	CC(=O)N[C@H]1Cc2ccccc2CN(CC(=O)NCc2cc(C(F)(F)F)cc(C(F)(F)F)c2)C1=O

SMILES	Activity [1]	Kb [2]	Ki [3]	IC50 [4]
CC(=O)N[C@H]1Cc2ccccc2CN(CC(=O)N(C)Cc2cc(C(F)(F)F)cc(C(F)(F)F)c2)C1=O	inactive	3.98 nM	27 nM	–
